# Measured values from ChEMBL document CHEMBL1151898 (J Nat Prod, 2009).
# Columns and labels:
# [1] = target: T1, Xanthine dehydrogenase/oxidase (Bos taurus, UniProt P80457); assay: Activity at bovine xanthine oxidase at 10 uM; details: cattle
# [2] = target: T1, Xanthine dehydrogenase/oxidase; assay: Activity at bovine xanthine oxidase at 25 uM; details: cattle
# [3] = target: T1, Xanthine dehydrogenase/oxidase; assay: Activity at bovine xanthine oxidase at 50 uM; details: cattle
# [4] = target: T1, Xanthine dehydrogenase/oxidase; assay: Activity at bovine xanthine oxidase at 25 uM preincubated for 10 mins; details: cattle
# [5] = target: T1, Xanthine dehydrogenase/oxidase; assay: Ratio of kcat to km for bovine xanthine oxidase at 10 uM; details: cattle
# [6] = target: T1, Xanthine dehydrogenase/oxidase; assay: Ratio of kcat to km for bovine xanthine oxidase at 25 uM; details: cattle
# [7] = target: T1, Xanthine dehydrogenase/oxidase; assay: Ratio of kcat to km for bovine xanthine oxidase at 50 uM; details: cattle
# [8] = target: T1, Xanthine dehydrogenase/oxidase; assay: Ratio of kcat to km for bovine xanthine oxidase at 25 uM preincubated for 10 mins; details: cattle
# [9] = target: T1, Xanthine dehydrogenase/oxidase; assay: Inhibition of bovine xanthine oxidase assessed as reduction of cytochrome c at 10 uM; details: cattle
# [10] = target: T1, Xanthine dehydrogenase/oxidase; assay: Inhibition of bovine xanthine oxidase assessed as reduction of cytochrome c at 50 uM; details: cattle
# [11] = target: T1, Xanthine dehydrogenase/oxidase; assay: Inhibition of bovine xanthine oxidase assessed as reduction of cytochrome c at 25 uM preincubated for 10 mins; details: cattle
# [12] = target: T1, Xanthine dehydrogenase/oxidase; assay: Inhibition of bovine xanthine oxidase assessed as reduction of cytochrome c; design: concentration or dose not given beside the values; details: cattle
# [13] = target: T1, Xanthine dehydrogenase/oxidase; assay: Inhibition of bovine xanthine oxidase assessed as reduction in xanthine turnover at 10 uM; details: cattle
# [14] = target: T1, Xanthine dehydrogenase/oxidase; assay: Inhibition of bovine xanthine oxidase assessed as reduction in xanthine turnover at 50 uM; details: cattle
# [15] = target: T1, Xanthine dehydrogenase/oxidase; assay: Inhibition of bovine xanthine oxidase
# [16] = target: T1, Xanthine dehydrogenase/oxidase; assay: Inhibition of bovine xanthine oxidase assessed as reduction in free enzyme turnover at 10 uM relative to control; details: cattle
# [17] = target: T1, Xanthine dehydrogenase/oxidase; assay: Inhibition of bovine xanthine oxidase assessed as reduction in free enzyme turnover at 50 uM relative to control; details: cattle
# [18] = target: T1, Xanthine dehydrogenase/oxidase; assay: Inhibition of bovine xanthine oxidase assessed as reduction in free enzyme turnover at 50 uM relative to control; details: cattle
# [19] = target: T1, Xanthine dehydrogenase/oxidase; assay: Inhibition of bovine xanthine oxidase assessed as reduction in xanthine turnover at 25 uM; details: cattle
# [20] = target: T1, Xanthine dehydrogenase/oxidase; assay: Ratio of kcat to km for bovine xanthine oxidase at 25 uM preincubated for 10 mins relative to control; details: cattle
# [21] = target: T1, Xanthine dehydrogenase/oxidase; assay: Inhibition of bovine xanthine oxidase assessed as decrease in production of superoxide at 50 uM relative to control; details: cattle
# Procedure, shortened: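 Superoxide followed indirectly by cytochrome c reduction. A550 monitored (Δε550 = 19.6 mM−1cm−1), initial rates vs no-inhibitor control. 25°C, 0.1 M MOPS, 0.2 mM EDTA, 0.1 M KCl, pH 7.4.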
# T1 sequence (P80457 whole entry): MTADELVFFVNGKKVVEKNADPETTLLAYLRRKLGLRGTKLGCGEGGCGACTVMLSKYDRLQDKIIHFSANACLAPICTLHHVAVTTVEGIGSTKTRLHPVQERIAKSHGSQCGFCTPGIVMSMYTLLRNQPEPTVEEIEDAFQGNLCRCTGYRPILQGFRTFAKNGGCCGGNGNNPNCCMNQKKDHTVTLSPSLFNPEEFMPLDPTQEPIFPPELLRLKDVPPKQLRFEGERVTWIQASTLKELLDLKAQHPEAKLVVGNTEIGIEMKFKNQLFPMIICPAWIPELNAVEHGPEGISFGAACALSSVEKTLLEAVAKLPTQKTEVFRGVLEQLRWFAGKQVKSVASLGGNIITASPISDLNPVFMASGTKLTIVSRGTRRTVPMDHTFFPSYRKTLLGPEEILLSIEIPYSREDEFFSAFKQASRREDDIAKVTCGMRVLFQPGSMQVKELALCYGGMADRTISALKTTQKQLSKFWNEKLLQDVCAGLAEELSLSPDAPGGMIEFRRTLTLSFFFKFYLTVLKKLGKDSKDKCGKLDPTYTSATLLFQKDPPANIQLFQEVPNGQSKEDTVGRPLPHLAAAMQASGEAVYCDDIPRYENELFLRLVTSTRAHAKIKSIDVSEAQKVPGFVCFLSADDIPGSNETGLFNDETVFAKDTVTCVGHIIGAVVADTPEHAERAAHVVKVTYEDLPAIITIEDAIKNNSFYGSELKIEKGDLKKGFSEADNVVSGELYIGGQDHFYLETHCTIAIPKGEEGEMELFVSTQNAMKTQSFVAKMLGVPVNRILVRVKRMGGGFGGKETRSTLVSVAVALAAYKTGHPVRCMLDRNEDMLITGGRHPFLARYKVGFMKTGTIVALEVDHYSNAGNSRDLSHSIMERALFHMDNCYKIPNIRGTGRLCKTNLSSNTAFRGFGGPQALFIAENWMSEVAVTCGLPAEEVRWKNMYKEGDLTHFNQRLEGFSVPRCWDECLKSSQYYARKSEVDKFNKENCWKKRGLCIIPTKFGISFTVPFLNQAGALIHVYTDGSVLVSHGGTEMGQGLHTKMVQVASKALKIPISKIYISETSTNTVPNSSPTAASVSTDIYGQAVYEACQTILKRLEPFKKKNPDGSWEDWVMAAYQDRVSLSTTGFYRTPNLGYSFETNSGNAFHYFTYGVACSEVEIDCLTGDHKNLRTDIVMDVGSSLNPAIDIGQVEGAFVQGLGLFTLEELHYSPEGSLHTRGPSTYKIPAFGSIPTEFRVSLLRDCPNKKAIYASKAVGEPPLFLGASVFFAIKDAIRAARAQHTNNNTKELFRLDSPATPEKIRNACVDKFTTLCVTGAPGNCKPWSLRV
inhibition at 10 µM [13] [%],inhibition at 50 µM [14] [%],SMILES,Kcat [1] [s⁻¹],Kcat [2] [s⁻¹],Kcat [3] [s⁻¹],Kcat [4] [s⁻¹],Kcat/Km [5] [M⁻¹ s⁻¹],Kcat/Km [6] [M⁻¹ s⁻¹],Kcat/Km [7] [M⁻¹ s⁻¹],Kcat/Km [8] [M⁻¹ s⁻¹],Activity [9] [nM/s],Activity [10] [nM/s],Activity [11] [nM/s],Activity [12] [nM/s],other results
–,–,Oc1ncnc2[nH]ncc12 [ALLOPURINOL],5.9,11.8,4.3,1.3,320000,150000,110000,7000,140,120,28,140,–
60,> 80,COc1cc(/C=C/C(=O)CC(=O)/C=C/c2ccc(O)c(OC)c2)ccc1O [CURCUMIN],2.6,4.3,5,6.5,4.8e+06,6.5e+06,5.1e+06,3.9e+06,160,150,150,150,–
–,–,O=c1cc(-c2ccc(O)c(O)c2)oc2cc(O)cc(O)c12 [LUTEOLIN],6.2,4.5,12.2,3.8,200000,30000,20000,50000,100,71,110,82,Ki [15]: 1900 nM
–,–,O=c1c(O)c(-c2ccc(O)c(O)c2)oc2cc(O)cc(O)c12 [QUERCETIN],3.8,1.9,12.4,8.1,1.6e+06,10000,20000,50000,140,80,110,100,fold change (FC) [16]: 20; fold change (FC) [17]: 170; fold change (FC) [18]: 170
50,50,COc1cc(C2Oc3cc([C@H]4Oc5cc(O)cc(O)c5C(=O)[C@@H]4O)ccc3OC2CO)ccc1O (stereo partly specified) [SILIBININ],5.8,13.3,4,6.9,140000,130000,110000,70000,160,140,120,150,inhibition at 25 µM [19]: 50%; fold change (FC) [20]: 80; inhibition at 50 µM [21]: 20%
